System: HEK-293T
Assay: Multiplex assay against HEK293T
Assay type: toxicity, cell-based
Details: human
Method in brief: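 With compound added, live cells were imaged on a CQ1 microscope at 37°C and 5% CO2; staining with Hoechst33342, BioTracker Green Microtubule Cytoskeleton Dye, MitoTracker Red and Annexin V Alexa Fluor 680 had been done at seeding. The CellPathfinder machine-learning gating scheme split cells into Hoechst high-intensity objects or normal cells, normal cells into healthy, pyknosed or fragmented nuclei, and pyknosed cells into mitotic or apoptotic. The tubulin, mitochondrial-mass and membrane-permeability phenotypes are per cents of healthy-nucleus cells.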

[1] = 12 h, 1 µM, compound concentration 1 uM, replicate 1
[2] = 12 h, 1 µM, compound concentration 1 uM, replicate 2
[3] = 12 h, 10 µM, compound concentration 10 uM, replicate 1
[4] = 12 h, 10 µM, compound concentration 10 uM, replicate 2
[5] = 24 h, 1 µM, compound concentration 1 uM, replicate 1
[6] = 24 h, 1 µM, compound concentration 1 uM, replicate 2
[7] = 24 h, 10 µM, compound concentration 10 uM, replicate 1
[8] = 24 h, 10 µM, compound concentration 10 uM, replicate 2
[9] = 48 h, 1 µM, compound concentration 1 uM, replicate 1
[10] = 48 h, 1 µM, compound concentration 1 uM, replicate 2
[11] = 48 h, 10 µM, compound concentration 10 uM, replicate 1
[12] = 48 h, 10 µM, compound concentration 10 uM, replicate 2

SMILES: CCCCC(=O)N(Cc1ccc(-c2ccccc2-c2nnn[nH]2)cc1)[C@H](C(=O)O)C(C)C
- Population Apoptotic (%) [1]: 44%
- Population Fragmented Nuclei (%) [1]: 7%
- Population Healthy Nuclei (%) [1]: 80%
- Population Hoechst High Intensity Objects (%) [1]: 9%
- Population Membrane Permeable-Phenotype (%) [1]: 0%
- Population Mitochondria Different-Phenotype (%) [1]: 36%
- Population Mitotic Cells (%) [1]: 55%
- Population Normal (%) [1]: 90%
- Population Pyknosed Nuclei (%) [1]: 12%
- Population Tubulin-Different-Phenotype (%) [1]: 16%
- Total Cell Count [1]: 469
- Population Apoptotic (%) [2]: 40%
- Population Fragmented Nuclei (%) [2]: 6%
- Population Healthy Nuclei (%) [2]: 74%
- Population Hoechst High Intensity Objects (%) [2]: 11%
- Population Mitochondria Different-Phenotype (%) [2]: 49%
- Population Mitotic Cells (%) [2]: 59%
- Population Normal (%) [2]: 88%
- Population Pyknosed Nuclei (%) [2]: 18%
- Population Tubulin-Different-Phenotype (%) [2]: 21%
- Total Cell Count [2]: 290
- Population Apoptotic (%) [3]: 21%
- Population Fragmented Nuclei (%) [3]: 7%
- Population Healthy Nuclei (%) [3]: 83%
- Population Hoechst High Intensity Objects (%) [3]: 5%
- Population Membrane Permeable-Phenotype (%) [3]: 0%
- Population Mitochondria Different-Phenotype (%) [3]: 30%
- Population Mitotic Cells (%) [3]: 78%
- Population Normal (%) [3]: 94%
- Population Pyknosed Nuclei (%) [3]: 8%
- Population Tubulin-Different-Phenotype (%) [3]: 19%
- Total Cell Count [3]: 507
- Population Apoptotic (%) [4]: 51%
- Population Fragmented Nuclei (%) [4]: 5%
- Population Healthy Nuclei (%) [4]: 81%
- Population Hoechst High Intensity Objects (%) [4]: 10%
- Population Mitochondria Different-Phenotype (%) [4]: 63%
- Population Mitotic Cells (%) [4]: 48%
- Population Normal (%) [4]: 89%
- Population Pyknosed Nuclei (%) [4]: 13%
- Total Cell Count [4]: 310
- Population Apoptotic (%) [5]: 30%
- Population Fragmented Nuclei (%) [5]: 11%
- Population Healthy Nuclei (%) [5]: 78%
- Population Hoechst High Intensity Objects (%) [5]: 5%
- Population Membrane Permeable-Phenotype (%) [5]: 0%
- Population Mitochondria Different-Phenotype (%) [5]: 21%
- Population Mitotic Cells (%) [5]: 70%
- Population Normal (%) [5]: 94%
- Population Pyknosed Nuclei (%) [5]: 10%
- Population Tubulin-Different-Phenotype (%) [5]: 12%
- Total Cell Count [5]: 630
- Population Apoptotic (%) [6]: 32%
- Population Fragmented Nuclei (%) [6]: 9%
- Population Healthy Nuclei (%) [6]: 82%
- Population Hoechst High Intensity Objects (%) [6]: 6%
- Population Mitochondria Different-Phenotype (%) [6]: 26%
- Population Mitotic Cells (%) [6]: 67%
- Population Normal (%) [6]: 93%
- Population Pyknosed Nuclei (%) [6]: 8%
- Total Cell Count [6]: 429
- Population Apoptotic (%) [7]: 20%
- Population Fragmented Nuclei (%) [7]: 9%
- Population Healthy Nuclei (%) [7]: 82%
- Population Hoechst High Intensity Objects (%) [7]: 5%
- Population Membrane Permeable-Phenotype (%) [7]: 0%
- Population Mitochondria Different-Phenotype (%) [7]: 19%
- Population Mitotic Cells (%) [7]: 79%
- Population Normal (%) [7]: 94%
- Population Pyknosed Nuclei (%) [7]: 7%
- Population Tubulin-Different-Phenotype (%) [7]: 11%
- Total Cell Count [7]: 663
- Population Apoptotic (%) [8]: 35%
- Population Hoechst High Intensity Objects (%) [8]: 7%
- Population Mitochondria Different-Phenotype (%) [8]: 30%
- Population Mitotic Cells (%) [8]: 64%
- Population Normal (%) [8]: 92%
- Population Tubulin-Different-Phenotype (%) [8]: 13%
- Total Cell Count [8]: 420
- Population Apoptotic (%) [9]: 18%
- Population Fragmented Nuclei (%) [9]: 13%
- Population Healthy Nuclei (%) [9]: 80%
- Population Hoechst High Intensity Objects (%) [9]: 2%
- Population Membrane Permeable-Phenotype (%) [9]: 1%
- Population Mitochondria Different-Phenotype (%) [9]: 12%
- Population Mitotic Cells (%) [9]: 81%
- Population Normal (%) [9]: 97%
- Population Pyknosed Nuclei (%) [9]: 5%
- Population Tubulin-Different-Phenotype (%) [9]: 7%
- Total Cell Count [9]: 1024
- Population Apoptotic (%) [10]: 19%
- Population Fragmented Nuclei (%) [10]: 14%
- Population Healthy Nuclei (%) [10]: 79%
- Population Hoechst High Intensity Objects (%) [10]: 3%
- Population Membrane Permeable-Phenotype (%) [10]: 0%
- Population Mitochondria Different-Phenotype (%) [10]: 16%
- Population Mitotic Cells (%) [10]: 80%
- Population Normal (%) [10]: 96%
- Population Pyknosed Nuclei (%) [10]: 6%
- Population Tubulin-Different-Phenotype (%) [10]: 9%
- Total Cell Count [10]: 653
- Population Apoptotic (%) [11]: 14%
- Population Fragmented Nuclei (%) [11]: 14%
- Population Healthy Nuclei (%) [11]: 81%
- Population Hoechst High Intensity Objects (%) [11]: 1%
- Population Membrane Permeable-Phenotype (%) [11]: 2%
- Population Mitochondria Different-Phenotype (%) [11]: 8%
- Population Mitotic Cells (%) [11]: 85%
- Population Normal (%) [11]: 98%
- Population Pyknosed Nuclei (%) [11]: 3%
- Population Tubulin-Different-Phenotype (%) [11]: 8%
- Total Cell Count [11]: 1205
- Population Apoptotic (%) [12]: 15%
- Population Healthy Nuclei (%) [12]: 78%
- Population Hoechst High Intensity Objects (%) [12]: 2%
- Population Membrane Permeable-Phenotype (%) [12]: 0%
- Population Mitochondria Different-Phenotype (%) [12]: 17%
- Population Mitotic Cells (%) [12]: 84%
- Population Normal (%) [12]: 97%
- Population Pyknosed Nuclei (%) [12]: 7%
- Total Cell Count [12]: 623
